Consider 3 molecules from BindingDB's records for doi:10.1021/acs.jmedchem.9b01547 (University of Oxford, 2020).

The term EC50 denotes the concentration at which the effect is half-maximal. Higher therefore signals a less potent agent.

Experiment [1] deals with T1, Utrophin (Homo sapiens, UniProt P46939). Kind of experiment: Activation of human utrophin-1 in mouse mdx myoblasts by H2K-mdx utrnA-luc assay. Put shortly:
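Firefly luciferase reporter gene assay in H2K-mdx utrnA-luc cells (mouse mdx myoblasts carrying a human muscle-specific utrophin A promoter). EC50 from non-linear regression curve fit of 2 biological replicates, 3 technical replicates each.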

The target of experiment [2] is T1, Utrophin. Kind of experiment: Activation of human utrophin-1 in iDMD cells by HTRF assay. Put shortly: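 HTRF quantification of human utrophin protein in lysates of treated iDMD cells, read at 620 and 665 nm emission; top concentration 10 μM. EC50 by non-linear regression curve fit from 2 biological replicates, each with 3 technical replicates.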
A general note: Time-resolved FRET reads energy transfer from a long-lived donor to a nearby acceptor.

T1 sequence (P46939 whole entry): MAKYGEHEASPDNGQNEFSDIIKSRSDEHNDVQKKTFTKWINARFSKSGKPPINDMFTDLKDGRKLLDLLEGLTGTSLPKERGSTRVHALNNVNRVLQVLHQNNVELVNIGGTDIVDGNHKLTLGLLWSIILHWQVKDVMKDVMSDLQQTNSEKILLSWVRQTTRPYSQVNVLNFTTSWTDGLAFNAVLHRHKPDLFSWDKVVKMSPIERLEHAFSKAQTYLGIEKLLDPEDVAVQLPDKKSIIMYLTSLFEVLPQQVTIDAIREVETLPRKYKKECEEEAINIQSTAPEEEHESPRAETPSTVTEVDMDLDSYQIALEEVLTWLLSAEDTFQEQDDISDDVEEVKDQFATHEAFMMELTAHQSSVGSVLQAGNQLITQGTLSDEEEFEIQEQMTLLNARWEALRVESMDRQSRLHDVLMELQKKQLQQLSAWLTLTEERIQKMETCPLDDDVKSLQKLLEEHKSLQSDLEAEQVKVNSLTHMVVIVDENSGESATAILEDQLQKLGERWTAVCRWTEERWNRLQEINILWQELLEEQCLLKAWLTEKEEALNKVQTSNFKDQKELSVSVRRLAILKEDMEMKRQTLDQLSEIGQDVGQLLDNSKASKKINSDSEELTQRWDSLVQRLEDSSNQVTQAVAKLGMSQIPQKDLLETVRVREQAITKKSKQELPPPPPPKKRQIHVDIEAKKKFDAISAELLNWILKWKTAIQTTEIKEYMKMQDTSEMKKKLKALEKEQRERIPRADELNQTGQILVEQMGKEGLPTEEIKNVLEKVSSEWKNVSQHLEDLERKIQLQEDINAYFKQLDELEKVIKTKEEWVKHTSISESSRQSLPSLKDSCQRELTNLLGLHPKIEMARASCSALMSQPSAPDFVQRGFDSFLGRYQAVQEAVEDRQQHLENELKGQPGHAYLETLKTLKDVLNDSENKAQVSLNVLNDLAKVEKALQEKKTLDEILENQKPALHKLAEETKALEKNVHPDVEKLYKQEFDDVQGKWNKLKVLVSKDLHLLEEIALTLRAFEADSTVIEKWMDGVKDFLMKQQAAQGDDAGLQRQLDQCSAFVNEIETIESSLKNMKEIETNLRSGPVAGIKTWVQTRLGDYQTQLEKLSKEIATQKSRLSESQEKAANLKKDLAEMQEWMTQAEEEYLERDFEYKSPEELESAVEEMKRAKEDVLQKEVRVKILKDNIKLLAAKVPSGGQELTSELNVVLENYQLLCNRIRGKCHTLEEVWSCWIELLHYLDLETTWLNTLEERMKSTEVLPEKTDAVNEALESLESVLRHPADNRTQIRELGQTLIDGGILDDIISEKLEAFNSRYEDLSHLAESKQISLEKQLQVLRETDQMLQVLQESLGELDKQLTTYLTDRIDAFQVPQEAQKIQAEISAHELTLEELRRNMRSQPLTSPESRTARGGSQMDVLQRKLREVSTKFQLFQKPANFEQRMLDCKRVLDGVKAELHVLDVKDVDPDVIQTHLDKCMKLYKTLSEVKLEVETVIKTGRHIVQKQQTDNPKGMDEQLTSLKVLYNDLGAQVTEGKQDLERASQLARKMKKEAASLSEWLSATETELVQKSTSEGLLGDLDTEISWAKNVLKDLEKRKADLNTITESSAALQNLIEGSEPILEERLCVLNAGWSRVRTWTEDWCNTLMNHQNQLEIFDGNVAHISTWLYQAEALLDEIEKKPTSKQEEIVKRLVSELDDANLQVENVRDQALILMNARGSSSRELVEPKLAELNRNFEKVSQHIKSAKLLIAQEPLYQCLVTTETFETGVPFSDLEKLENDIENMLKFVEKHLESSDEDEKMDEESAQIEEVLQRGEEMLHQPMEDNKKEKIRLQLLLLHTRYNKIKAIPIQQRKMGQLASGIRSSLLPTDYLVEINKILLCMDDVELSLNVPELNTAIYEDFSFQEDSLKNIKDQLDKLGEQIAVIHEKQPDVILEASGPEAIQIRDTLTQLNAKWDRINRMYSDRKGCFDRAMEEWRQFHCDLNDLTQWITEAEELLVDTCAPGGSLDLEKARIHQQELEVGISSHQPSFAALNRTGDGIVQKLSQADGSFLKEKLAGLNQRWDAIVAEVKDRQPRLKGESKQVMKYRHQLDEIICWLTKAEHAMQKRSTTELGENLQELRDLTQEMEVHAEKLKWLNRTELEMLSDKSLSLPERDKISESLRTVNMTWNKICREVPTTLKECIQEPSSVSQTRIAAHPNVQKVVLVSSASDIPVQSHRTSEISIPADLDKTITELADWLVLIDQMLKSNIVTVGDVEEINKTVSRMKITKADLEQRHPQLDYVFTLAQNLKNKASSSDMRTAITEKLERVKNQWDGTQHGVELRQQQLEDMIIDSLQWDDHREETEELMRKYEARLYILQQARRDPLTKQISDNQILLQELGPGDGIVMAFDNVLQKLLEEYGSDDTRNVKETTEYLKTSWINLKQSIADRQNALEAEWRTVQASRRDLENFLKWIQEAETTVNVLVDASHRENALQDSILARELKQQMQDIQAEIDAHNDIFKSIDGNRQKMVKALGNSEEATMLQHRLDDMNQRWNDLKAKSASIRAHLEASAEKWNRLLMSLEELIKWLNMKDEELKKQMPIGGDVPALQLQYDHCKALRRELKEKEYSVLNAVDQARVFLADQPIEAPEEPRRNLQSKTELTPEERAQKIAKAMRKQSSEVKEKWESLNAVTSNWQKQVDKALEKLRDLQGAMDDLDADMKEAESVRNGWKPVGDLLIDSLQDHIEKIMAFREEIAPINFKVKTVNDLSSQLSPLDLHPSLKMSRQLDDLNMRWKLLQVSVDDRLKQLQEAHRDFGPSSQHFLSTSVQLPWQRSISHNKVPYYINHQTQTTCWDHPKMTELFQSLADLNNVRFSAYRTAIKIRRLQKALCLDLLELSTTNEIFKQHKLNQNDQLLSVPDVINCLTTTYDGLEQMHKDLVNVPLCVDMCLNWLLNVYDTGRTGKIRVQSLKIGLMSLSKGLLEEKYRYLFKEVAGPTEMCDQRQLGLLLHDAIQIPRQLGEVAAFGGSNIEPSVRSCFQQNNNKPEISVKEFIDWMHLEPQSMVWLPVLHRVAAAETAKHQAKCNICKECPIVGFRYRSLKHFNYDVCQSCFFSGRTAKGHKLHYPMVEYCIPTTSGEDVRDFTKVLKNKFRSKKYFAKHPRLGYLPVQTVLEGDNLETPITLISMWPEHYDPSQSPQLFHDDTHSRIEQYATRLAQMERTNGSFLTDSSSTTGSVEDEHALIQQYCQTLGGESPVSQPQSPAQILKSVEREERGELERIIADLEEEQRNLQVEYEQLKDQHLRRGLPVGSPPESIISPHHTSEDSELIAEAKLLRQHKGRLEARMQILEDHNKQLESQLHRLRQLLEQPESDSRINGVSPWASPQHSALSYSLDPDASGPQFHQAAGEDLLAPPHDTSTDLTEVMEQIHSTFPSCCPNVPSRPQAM

In the case of `CCS(=O)(=O)c1ccc2oc(-c3ccc4c(c3)C=C[C@H](O)[C@H]4O)nc2c1`, the EC50 on Utrophin [1] is 370 nM; on Utrophin [2], more than 10000 nM.

As to `CCS(=O)(=O)c1ccc2oc(-c3ccc4c(c3)[C@@H](O)[C@H](O)C=C4)nc2c1`, the figures for the EC50 at Utrophin [1] and on Utrophin [2] were 120 nM and 8350 nM, respectively.

With `CCS(=O)(=O)c1ccc2oc(-c3ccc4ccccc4c3)nc2c1` [BMN 195], the EC50 at Utrophin [1] was determined as 110 nM; at Utrophin [2] it was 1280 nM.
